# The list is not random: actives were taken first. Their share in the collection is about 2.9%.
# RanGTP-Imp inh = inhibitors of RanGTP-importin-beta interaction, primary screen, biochemical, FRET, CFP-Ran, YFP-importin-beta, homogeneous | cell-free CFP-Ran/YFP-importin-beta FRET ratio | inhibition, % (no concentration beside the values) | actives 1.1% (n = 300,000) | AID 2216;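 active means more than half of the replicate wells show a fall in the fluorescence ratio signal beyond about 16%, limit read from the data, passing the limit was not always enough; inconclusive means exactly half of the replicate wells pass the set limit; inactive means fewer than half of replicates pass the limit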;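 further: 0% = DMSO wells and 100% = Ran loaded with GDP instead of GTP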
# KLK7 zymogen act = activates the human kallikrein-7 zymogen; actives 0.9% (n = 370,000); activation, % at 7 µM; purified proKLK7, EDANS-DABCYL substrate fluorescence; 100% is mature enzyme control, 0% vehicle; AID 652039;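 active means activation above the mean of all tested compounds plus 3 SD, computed per campaign excluding outliers beyond control limits, cut at about 13% in these data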
# Wee1 stabilizer = blocks degradation of human Wee1 kinase. HeLa Luc-Wee1K328M stability, luciferase luminescence; 100% = proteasome inhibitor MG132 effect. P30291. reporter increase, % at 5 µM. actives 1.2% (n = 220,000);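 active means activation above the mean of all tested compounds plus 3 SD, set per screening run, cut at about 8.8% in these data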;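 further: cells exposed to compound for 20 h before luminescence read; 0% = DMSO alone and 100% = MG132 at 30 µM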
# AI-2 QS modul = Vibrio harveyi AI-2 quorum sensing modulation; Vibrio harveyi JMH597 AI-2 luminescence/OD600 ratio, 9 h; stronger effect = lower value; strain lacks LuxN and CqsS sensors; 0 = neutral-control median; activity change, % at 7.5 µM; actives 0.4% (n = 300,000); in the data active means activity change below about -75%, passing the limit was not always enough; inconclusive means no clear call, values can overlap the other calls;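 further: luminescence divided by OD600 gain over 9 h not by final OD600 alone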
# Runt-CBFb FRET = blocks binding of human RUNX1 Runt domain to CBFb. Q01196+Q13951. Cerulean-Runt/Venus-CBFb FRET ratio 530/480, 1 h. inhibition, % at 20 µM. actives 0.46% (n = 220,000);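 active means inhibition over about 50% at 20 µM in the single-dose screen, limit read from the data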;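 further: 0% = DMSO wells and 100% = excess unlabeled CBFb competitor control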
# Target sequence (Q01196 whole entry, looked up, the tested form may be a part): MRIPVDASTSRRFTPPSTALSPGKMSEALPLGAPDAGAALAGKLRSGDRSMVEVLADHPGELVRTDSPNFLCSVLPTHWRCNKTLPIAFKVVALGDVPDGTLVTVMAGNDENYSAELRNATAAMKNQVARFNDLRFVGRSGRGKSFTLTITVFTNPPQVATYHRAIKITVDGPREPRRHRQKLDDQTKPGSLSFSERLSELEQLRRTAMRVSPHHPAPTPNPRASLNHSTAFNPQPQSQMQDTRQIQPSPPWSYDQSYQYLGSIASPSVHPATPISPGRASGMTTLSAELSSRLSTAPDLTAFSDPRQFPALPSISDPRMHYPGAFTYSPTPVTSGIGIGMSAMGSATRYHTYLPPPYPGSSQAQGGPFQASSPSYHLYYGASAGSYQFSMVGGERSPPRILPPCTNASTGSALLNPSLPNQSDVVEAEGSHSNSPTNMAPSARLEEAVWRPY
# Target sequence (Q13951 whole entry, looked up, the tested form may be a part): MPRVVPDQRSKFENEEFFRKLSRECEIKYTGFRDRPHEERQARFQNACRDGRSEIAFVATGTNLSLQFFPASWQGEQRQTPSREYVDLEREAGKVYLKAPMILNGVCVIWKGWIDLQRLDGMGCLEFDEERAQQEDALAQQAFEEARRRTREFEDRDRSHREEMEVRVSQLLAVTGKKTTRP
#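 Buffer or medium: Tris pH 7.5 buffer with BSA. Assay system: Cerulean-labeled Runt domain protein. Amount: each fluorescent fusion protein 100 nM. Read-out basis: loss of energy transfer signal. Incubation: 1 h compound exposure, room temperature. Probe or stimulus: Venus-CBFb binding partner, 100 nM. Detection: FRET, excitation 422 nm, emission at 530 and 480 nm.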
# Runt-SMMHC FRET = blocks binding of human RUNX1 Runt domain to CBFb-SMMHC | Q01196+Q13951 | Cerulean-Runt/Venus-CBFb-SMMHC FRET ratio 530/480, 1 h | inhibition, % at 20 µM | actives 0.74% (n = 220,000);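 active means mean inhibition across duplicate retests at 20 µM reaching about 50%, limit read from the data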;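 further: 0% = DMSO wells and 100% = wells with excess untagged CBFb-SMMHC; inhibitors lower the FRET ratio by blocking Runt binding to CBFb-SMMHC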
# Active calls of the source: *; ? = inconclusive; · = not tested or not shown.
SMILES,RanGTP-Imp inh,KLK7 zymogen act,Wee1 stabilizer,AI-2 QS modul,Runt-CBFb FRET,Runt-SMMHC FRET
Cc1ccc(C(=O)O)cc1NC(=O)Nc1cccc2ccccc12,6.8,-3.0,·,25.2,·,·
CCOC(=O)c1c(NCc2ccccc2)n[nH]c1C,-2.7,0.0,0.1,12.9,1.0,2.8
Cc1ccccc1NC(=O)CSCc1nc(N)nc(Nc2ccccc2C)n1,0.3,-0.1,0.4,37.2,0.5,-0.9
CC(C)(C)NC(=O)CSc1nnc(C2CC2)n1-c1ccccc1,52.2*,0.1,-2.0,1.2,-1.1,2.1
CC(=O)N1N=C(c2ccccc2)CC1c1cccs1 (configuration not stated),2.6,0.0,·,6.1,·,·
C=C1CC2C=C(NC(C)=O)CC(C1)C2 (configuration not stated),-1.4,-0.4,9.6*,18.6,-0.1,-1.4
c1cnc2c(OCc3cn4cccnc4n3)cccc2c1,·,0.4,1.8,·,26.0,-5.6
COC(=O)c1c(NC(=O)c2ccc(C(=O)c3ccccc3)cc2)sc2c1CC(C)(C)NC2(C)C,·,-1.1,·,·,·,·
O=c1c(O)c(-c2cccs2)oc2ccccc12,93.4*,-25.1,-0.6,25.8,19.3,78.7*
NC(=O)CCCc1nc(-c2ccccc2Cl)no1,0.1,0.0,10.3*,17.0,2.4,-7.1
O=c1c(C/C=C/c2ccccc2)c(O)ccn1Cc1cccc(Cl)c1,2.4,0.3,10.6*,-5.0,0.7,-1.1
S=c1[nH]nc(-c2ccncc2)n1/N=C/C=C/c1ccco1,-5.4,0.0,-1.6,15.3,33.2,29.1
Cc1ccc(-n2cnc3cc(NCc4cccs4)ccc32)cc1,19.1*,0.2,0.4,-16.6,4.8,12.0
O=C(O)c1nn(CC(=O)N2CCN(S(=O)(=O)c3ccc(Cl)cc3)CC2)c(=O)c2ccccc12,1.0,0.7,-1.3,1.5,0.9,-1.6
Clc1cccc(-c2nc(-c3ccc(-c4nn[nH]n4)cc3)no2)c1,·,-0.2,·,·,·,·
O=C(OCC(=O)N1CCCc2ccccc21)c1ccccc1NCCO,-2.6,6.2,·,1.8,·,·
O=C1CCCC2=C1C(c1ccc(Br)cc1)c1c([nH]c(=S)[nH]c1=O)N2 (configuration not stated),2.5,2.2,0.0,18.1,46.2,68.1*
Cc1ccc(C)c(N2CCN(S(=O)(=O)c3ccc4c(c3)NC(=O)CC(=O)N4)CC2)c1,6.5,1.2,·,30.4,·,·
Cc1ccccc1C(=O)N/N=C/c1ccc([N+](=O)[O-])s1,5.2,0.7,-0.6,-76.4*,9.1,-5.0
C[C@H](CO)N1C[C@H](C)[C@@H](CN(C)Cc2ccncc2)OCc2cnnn2CCCC1=O,·,0.4,·,·,·,·
COc1ccc(CC2NCCC3=CC(=O)CCC32)cc1O (configuration not stated),28.7*,1.0,·,3.6,·,·
CCCOC(=O)c1ccc(NC(=O)c2c(Cl)ccc(Cl)c2OC)cc1,30.6*,0.2,-2.1,8.1,2.4,5.9
CCOC(=O)c1cccc(NC(=O)Cn2cc3c(n2)CCC(C)C3)c1 (configuration not stated),3.2,0.6,0.6,-76.7*,2.2,-4.9
CC(OC(=O)Cc1cccc(C(F)(F)F)c1)C(=O)Nc1ccc(Cl)cn1 (configuration not stated),3.9,0.2,·,30.5,·,·
Nc1c(C(=O)NC2CCCC2)c2nc3ccccc3nc2n1N,39.0*,-0.3,0.4,6.9,13.9,46.4
SMILES,RanGTP-Imp inh,KLK7 zymogen act,Wee1 stabilizer,AI-2 QS modul,Runt-CBFb FRET,Runt-SMMHC FRET
COC(=O)[C@]12C[C@H](CC(=O)NCCCN3CCCC3=O)C(=O)N(Cc3ccccc3)C1=C[C@H](COCc1ccccc1)O[C@@H]2C,·,0.1,·,·,·,·
Cc1nc2ccccc2cc1OCc1ccc(Cl)cc1,0.1,0.9,-2.4,-54.9,-0.2,2.9
N#Cc1cc2cc3c(cc2nc1Cl)OCCO3,·,-0.9,·,·,·,·
CCCCCCc1cc2cc(C(=O)NCc3ccccc3)c(=N)oc2cc1O,146.4*,-1.2,-1.8,22.5,39.8,75.1
Cc1ccc(NC(=O)C2C3CC4OC(=O)C2C4C3)cc1Cl (configuration not stated),·,-0.1,1.8,7.1,0.2,-2.6
CCCCn1nc(NC(=O)CC)c2cc3cc(OC)ccc3nc21,65.5*,-2.2,·,21.4,·,·
CCN(CC)c1ccc2c(Cl)cc(=O)oc2c1,73.7*,3.1,2.8,24.6,40.3,-19.8
Cc1ccc(-n2c3c(c(=O)[nH]c2=O)C(NS(=O)(=O)c2ccc(Cl)cc2)(C(F)(F)F)C(=O)N3)cc1 (configuration not stated),2.8,-0.5,-0.3,-1.0,0.4,3.9
Cc1nc(-c2cn[nH]c2-c2ccc(O)cc2O)cs1,1.1,-0.3,9.0*,7.3,-2.5,-0.5
CCOC(=O)c1cc2c(=O)n3ccccc3nc2n(CCCOC)c1=NC(=O)c1cccnc1,46.0*,·,-2.4,22.3,133.3*,87.6*
CCN(CC(=O)NCc1ccccc1Cl)CC(=O)Nc1c(F)cccc1F,4.3,0.3,9.5*,13.7,-0.8,-2.3
CC(C)(C)C1CCC(N2CCN(c3ccccc3)CC2)CC1 (configuration not stated),2.8,0.0,·,6.8,·,·
CC1=Nc2ccccc2/C1=C/c1c(N)n2c(S(=O)(=O)C(C)C)nsc2nc1=O,·,0.5,2.8,43.2,8.7,27.4
CCCC1=C(C(=O)OCC)C(c2cccs2)C(C#N)=C(N)O1 (configuration not stated),30.0*,-2.5,-1.8,-2.7,5.0,5.9
Cc1ccc(C2=NN=C(NC(=O)CSc3nncn3C)SC2)cc1,-1.4,0.8,-0.5,4.8,48.8,61.0*
COc1cc(-c2nnc(COC(=O)c3c4c(nc5ccccc35)CCCC4)o2)cc(OC)c1OC,·,·,10.0*,·,-4.1,-3.0
COC(=O)CSc1nc(N2CCOCC2)c2c(c1C#N)CC(C)(C)N(C)C2,17.6*,2.2,-1.9,7.4,18.7,56.2*
COC(=O)COc1cccc2c(=O)n(CC(=O)NCc3ccc(F)cc3)ccc12,5.3,-0.3,11.7*,-13.7,-0.1,-4.0
CN(Cc1ccccc1)C(=O)Cn1cccc1C(=O)c1ccccc1,70.2*,1.1,-1.3,15.1,0.6,2.8
CN(CCCn1ccc(NC(=O)OCc2ccccc2)nc1=O)Cc1ccco1,·,-0.1,·,·,·,·
COC(=O)C1=CC(=O)C=C(OC)[C@@]12Oc1cc(C)cc(OC)c1C2=O,·,1.8,·,·,·,·

# Screening results (PubChem BioAssay)
